The record followed here is ChEMBL document CHEMBL1137147, “Low molecular weight thrombin inhibitors with excellent potency, metabolic stability, and oral bioavailability” (Bioorg Med Chem Lett, 2004).

pKi: −log10 of the molar value.

A short description of data set [1]: Plasma half life in dog when administered 1 mg/kg perorally. It counts as ADME, organism-based, Canis lupus familiaris. The following applies: po. Details: dose 1 mg/kg, route oral. A digest of the protocol: (§1)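 Amorphous TFA salts given orally at 1 mg/kg in 1% methocel to beagle dogs (n = 2). Blood sampled over 8 h post dose plus a final 24 h sample. Drug isolated from plasma by solid-phase extraction and quantified by LC–MS/MS against a standard curve. AUC and t1/2 derived from the concentration–time curve.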

The test system of data set [2] is Rattus norvegicus. The data set can be described thus: Effect (10 ug/kg/min) on FeCl3 induced clot formation on carotid artery, expressed as no. of vessel occlusions out of 6 rats. The data set is classed as functional. A digest of the protocol: (§2)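 Anesthetized rats given test compound by intravenous infusion at 10 µg/kg/min for 180 min. Topical FeCl3 applied to the carotid artery at 120 min post dose, then carotid blood flow monitored for 60 min. Result is the number of animals with occluded vessels (n = 5 or 6).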

The nature of data set [3]: Area under the curve in dog when administered 1 mg/kg perorally. Also noted: dose 1 mg/kg, route oral. The conditions noted are these: in vivo, po. It counts as ADME, organism-based, Canis lupus familiaris. The method in brief: as §1
A further data set deals with Prothrombin (Homo sapiens, UniProt P00734). The experiment in a line: Inhibition constant against human Thrombin.
Data set [4] deals with Rattus norvegicus. The data set can be described thus: Percent free rat plasma protein binding after administration of the compound. The data set is classed as functional.
The nature of data set [5]: Percent free human plasma protein binding after administration of the compound. The data set is classed as functional.
Data set [6] deals with Rattus norvegicus. The data set can be described thus: Effect (10 ug/kg/min) on FeCl3 induced clot formation on carotid artery, expressed as no. of vessel occlusions out of 5 rats. It counts as functional. A digest of the protocol: as §2

For the molecule `CC(C)(C)[C@@H](O)C(=O)N1CCC[C@H]1C(=O)NCc1cc(Cl)ccc1CN`, in data set [1], the half-life is 5.4 h. In addition, the Activity in the data set on Rattus norvegicus [2] stood at 0; in the data set on Rattus norvegicus [4] it was 54%; in data set [5], 24%. Also, in data set [3], the AUC came to 10 µM·h. The pKi on Prothrombin is 8.68.
The molecule `C[C@](O)(C(=O)N1CCC[C@H]1C(=O)NCc1cc(Cl)ccc1CN)c1ccccc1` had a half-life in data set [1] of 3.1 h. Also, the AUC in data set [3] was determined as 21 µM·h. On Prothrombin, this molecule had a pKi of 8.33.
`NCc1ccc(Cl)cc1CNC(=O)[C@@H]1CCCN1C(=O)[C@H](O)C1CCCCC1` gave a half-life in data set [1] of 2 h. Also, the Activity was 0 with Rattus norvegicus [2], 36% with Rattus norvegicus [4] and 4% in data set [5]. The molecule also showed an AUC in data set [3] of 1.7 µM·h. On Prothrombin, the pKi is 9.57.
`C[C@@](O)(C(=O)N1CCC[C@H]1C(=O)NCc1cc(Cl)ccc1CN)c1ccccc1` had a half-life in data set [1] of 3.4 h. The Activity in the data set on Rattus norvegicus [2] was 1; in the data set with Rattus norvegicus [4] it was 24%; in data set [5], 15%. This molecule came in with an AUC in data set [3] of 14 µM·h. Moreover, on Prothrombin, the pKi was 8.57.
The molecule `CC(C)(C)[C@@H](O)C(=O)N1CC[C@H]1C(=O)NCc1cc(Cl)ccc1CN` gave a half-life in data set [1] of 3.4 h. Moreover, in data set [3], the AUC worked out at 3.5 µM·h. Moreover, the Activity was 0 in the data set with Rattus norvegicus [6], 26% in the data set on Rattus norvegicus [4] and 21% in data set [5]. At Prothrombin, this molecule gave a pKi of 8.30.
Molecule `NCc1ccc(Cl)cc1CNC(=O)[C@@H]1CCCN1C(=O)[C@@H](O)c1ccccc1` showed a pKi at Prothrombin of 7.10.
With `NCc1ccc(Cl)cc1CNC(=O)[C@@H]1CCCN1C(=O)[C@H](O)c1ccccc1`, the half-life in data set [1] was 2 h. Also, in data set [3], the AUC amounted to 1.4 µM·h. At Prothrombin, this molecule had a pKi of 9.05.
On to `NCc1ccc(Cl)cc1CNC(=O)[C@@H]1CCCN1C(=O)CO`, for which, in data set [1], the half-life is 13 h. This molecule came in with an exposure (AUC) in data set [3] of 30 µM·h. Also, the Activity turned out to be 4 with Rattus norvegicus [6], 9% in the data set with Rattus norvegicus [4] and 1% in data set [5]. The molecule further had a negative logarithm of the Ki (pKi) on Prothrombin of 9.30.
`CC(C)[C@@H](O)C(=O)N1CCC[C@H]1C(=O)NCc1cc(Cl)ccc1CN` had a half-life in data set [1] of 4.2 h. Moreover, the values for the Activity (in the data set with Rattus norvegicus [2]; in the data set with Rattus norvegicus [4]; in data set [5]) were 2, 60% and 63%, respectively. The same molecule showed an AUC in data set [3] of 4.9 µM·h. Besides, the pKi at Prothrombin was 8.25.
Turning to `CC(C)(C1CC1)[C@@H](O)C(=O)N1CC[C@H]1C(=O)NCc1cc(Cl)ccc1CN`, in data set [1], the half-life was 4.7 h. For the same molecule, the AUC in data set [3] was 11 µM·h. For the same molecule, the figures for the Activity (with Rattus norvegicus [6]; with Rattus norvegicus [4]; in data set [5]) were 0, 17% and 11%, respectively. The molecule further had a pKi on Prothrombin of 8.43.

For orientation: half-life means the time in which the quantity being followed falls by half. As usually defined, the AUC is concentration integrated over time. A high value points to high exposure. The term pKi denotes the negative decadic logarithm of the Ki, by convention in mol/L. Lower therefore signals a large Ki.
